Screening data from PubChem.
NPY Y2 blocker = antagonists of human neuropeptide Y receptor Y2; P49146; NPY-Y2 expressing cells, antagonist mode; 0.99% of 140,000 active; AID 793; inhibition, % at 2.7 µM; in the data active = inhibition above about 17%;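 note: 0% = vehicle with agonist challenge and 100% = reference antagonist with challenge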
Target sequence (P49146 whole entry, looked up): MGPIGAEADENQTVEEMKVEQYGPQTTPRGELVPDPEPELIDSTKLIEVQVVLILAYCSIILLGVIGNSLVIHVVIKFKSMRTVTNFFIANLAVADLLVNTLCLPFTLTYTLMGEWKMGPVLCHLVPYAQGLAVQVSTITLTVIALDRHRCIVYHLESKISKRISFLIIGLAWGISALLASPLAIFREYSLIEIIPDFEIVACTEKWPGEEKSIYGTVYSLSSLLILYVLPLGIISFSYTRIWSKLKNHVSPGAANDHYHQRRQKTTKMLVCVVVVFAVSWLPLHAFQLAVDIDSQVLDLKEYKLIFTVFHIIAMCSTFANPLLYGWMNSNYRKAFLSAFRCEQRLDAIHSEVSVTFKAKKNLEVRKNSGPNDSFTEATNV
NPY1 pot ag = potentiates or activates human NPY-Y1 receptor; activation, % at 3.6 µM; P25929; 0.37% of 220,000 active; NPY-Y1 expressing cells, potentiator/agonist activation; AID 1304; in the data active = activation above about 33%, passing the limit was not always enough;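 note: cells stimulated with NPY at EC10 then isoproterenol at EC100; 0% = low agonist plus stimulus and 100% = saturating agonist plus stimulus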
NPY-Y2 PAM-ag = human NPY-Y2 potentiation or agonism, primary screen. activation, % at 3.6 µM. cells expressing NPY-Y2, potentiator/agonist read-out. 0.45% of 220,000 active; in the data active = activation above about 27%;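 note: cells stimulated with NPY near EC25 plus isoproterenol at EC100; 0% = vehicle plus submaximal agonist and 100% = vehicle plus saturating agonist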
NPY-Y1 antag = blocks the human neuropeptide Y Y1 receptor. AID 1040. inhibition, % at 3.6 µM. HEK293-CNG Y1 cells, membrane potential fluorescence; NPY at EC95, then isoproterenol. P25929. 1% of 200,000 active;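 active = inhibition above the campaign mean inhibition of all tested compounds plus 3 SD, cut at about 20% in these data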;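 note: 0% = DMSO wells given NPY plus isoproterenol and 100% = isoproterenol alone without NPY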
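System: HEK293 cells with Y1 receptor plus CNG channel / Probe or stimulus: NPY 25 nM then isoproterenol 1 µM plus Ro 20-1724 25 µM / Compound: one concentration, 3.6 µM, in 0.4% DMSO / Schedule: compound incubation 1 h at room temperature, readout 45 min post-stimulation / Measured by: membrane potential fluorescence / Read-out: % inhibition of NPY effect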
The depositor's hits bear a star; x = no result shown. Most compounds without a hit are left out; they make up all but 1.8% or so of the library.

SMILES	NPY Y2 blocker	NPY1 pot ag	NPY-Y2 PAM-ag	NPY-Y1 antag
Fc1ccccc1C1CC(c2ccco2)=Nc2ccccc2S1 (stereo not given)	x	9	-16	x
COC(=O)Cc1c[nH]c2cccc(OCC(O)CN(Cc3ccccc3)C(C)C)c12 (stereo not given)	4	97*	90*	-14
c1ccc(CC2CCN(C(c3cccs3)c3nnnn3C3CCCC3)CC2)cc1 (stereo not given)	5	4	1	-4
O=C(c1ccccc1)c1ccc(OCCCCN2CCCCC2)cc1	2	-33	-8	10
CN(C)c1ccc(/C=C/c2ccc3c4ccccc4ccc3[n+]2-c2ccccc2)cc1	x	30	58*	11
COC(=O)c1ccc(NC(=S)NC(=O)c2cc(-c3ccccc3)nc3ccccc23)cc1	23*	-120	4	41*
N#Cc1nc(Cc2ccccc2)oc1N1CCN(c2cccc(Cl)c2)CC1	0	-29	17	8
Cc1nc(NC(C)c2ccccc2)c2c3c(sc2n1)CCC3 (stereo not given)	17*	-66	-20	38*
c1ccc(OCc2noc(CN3CCC(C4CCCCC4)C3)n2)cc1 (stereo not given)	x	-11	-2	5
COc1ccc(N2CCc3c(C)nc4c(OC)cc(OC)cc4c32)c(OC)c1	25*	-15	-10	44*
Cc1nc(-c2ccccc2)sc1C(=O)CSc1ccccc1	24*	-31	-9	21*
Cn1c(=O)c([N+](=O)[O-])c(NCc2ccccc2Cl)c2ccccc21	x	10	-12	x
CCN(CC)c1nc2ccccc2c(N)c1-c1ccccc1	23*	-10	-14	29*
CCN(CC)CCn1c(NCc2nc3ccccc3n2Cc2ccccc2)nc2ccccc21	19*	-46	-1	22*
Cc1cc(C(=O)N/N=C/C(Cl)=C/c2ccccc2)c(C)o1	x	16	21	x
CCOC(=O)Cn1c(S(=O)(=O)Cc2ccc(F)cc2)nc(-c2ccccc2)c1-c1ccccc1	26*	12	-10	38*
Cc1cccc(Cc2cnc(N3C(=N)SC(C)C3=O)s2)c1 (stereo not given)	x	-27	-45	16
Cc1ccccc1C(=NCCCN(C)C)c1ccccc1C	6	2	1	3
COCCCNCCCOc1ccc(C)cc1Br	2	-28	-2	12
CC(C)CC1c2[nH]c3ccccc3c2CCN1C(=O)CCC(=O)N(C)C (stereo not given)	x	3	12	1
CC1CN(CC(O)COc2ccc(C(=O)c3ccccc3)cc2)CC(C)O1 (stereo not given)	2	-14	-12	1
Nc1ccc(-c2cc(-c3cccc(N)c3)nc(-c3ccccc3)n2)cc1	-6	54*	45*	-13
O=C1OCC2=C1C(c1ccccc1)CC(=O)N2c1ccccc1 (stereo not given)	x	-1	-8	4
CN(Cc1ccccc1)Cc1nc2c(c(=O)n(C)c(=O)n2C)n1CCc1ccccc1	23*	-36	-7	22*
COc1cccc(S(=O)(=O)NCc2ccc(C(=O)Nc3ccc(Cl)c(Cl)c3)cc2)c1	1	44*	23	-12
SMILES	NPY Y2 blocker	NPY1 pot ag	NPY-Y2 PAM-ag	NPY-Y1 antag
CC(=O)N1CCN(Cc2nc3cc(NC(=O)NC4CCCCC4)ccc3n2C)CC1	x	6	5	-1
CCCCn1c(=O)[nH]c(=O)c2c1ncn2Cc1ccco1	-1	22	5	-2
CCCC(=O)Nc1cccc(NC(=O)c2cccc([N+](=O)[O-])c2C)c1	3	-15	11	0
Cc1cc(C)c2c(CC(=O)O)coc2c1	12	-45	-46	24*
CCCC(c1nnnn1C1CCCCC1)N1CCN(C2CCCC2)CC1 (stereo not given)	13	-38	-7	17
COCC(=O)N1CCCC(C(=O)c2ccc(-c3ccccc3)c(F)c2)C1 (stereo not given)	x	-19	-30	0
COc1cc(CN2CCNC(=O)C2CC(=O)N2CCc3ccccc3C2)cc(OC)c1 (stereo not given)	x	1	-4	1
CCOC(=O)COc1cc2oc(=O)cc(C)c2cc1[N+](=O)[O-]	x	3	-8	-3
CN(C(=O)c1ccc2c(c1)SC1=NS(=O)(=O)CCN12)C(c1ccccc1)c1ccccc1	22*	-21	-20	37*
COc1ccc(C2=Nn3c(nnc3-c3ccccc3OC)SC2)cc1OC	30*	-75	-32	30*
COc1cccc(CN2CCC(N(CCc3ccccc3)Cc3ccccc3)CC2)c1OC	31*	-30	-1	35*
COn1c(SCc2cccc(Cl)c2)nc2ccccc2c1=O	17*	-56	-5	22*
COC(=O)N(NC(=O)C(O)(CCC(C)C)CCC(C)C)c1ccccc1	26*	-40	-15	52*
COc1ccccc1NS(=O)(=O)c1cc(NC(=S)Nc2cc(C)cc(C)c2)ccc1Cl	0	-19	-2	0
Cc1ccc([N+](=O)[O-])cc1NC(=O)C(Sc1ccccc1)c1ccccc1 (stereo not given)	7	0	7	4
COc1ccccc1NS(=O)(=O)c1cc([N+](=O)[O-])ccc1N/N=C/c1c[nH]c2ccccc12	-5	39*	34*	-4
CCOC(=O)Cn1nc(-c2ccccc2)nc1-c1ccccc1	-2	3	4	12
CC1CCN(c2nc(CN3CCCCC3)nc3scc(-c4ccccc4)c23)CC1	47*	-41	-11	41*
O=C(CSc1nc2ncccc2[nH]1)c1cccc([N+](=O)[O-])c1	1	1	10	6
CNC(=S)N(Cc1ccc2c(c1)OCO2)C1CC(=O)N(c2ccccc2)C1=O (stereo not given)	2	16	10	0
Cc1ccc([N+](=O)[O-])cc1NC(=O)CN(C(=O)c1ccccc1Cl)C1CCCCC1	26*	-9	11	50*
COc1ccc(CN(CCC(c2ccc(F)cc2)C2CCOC(C)(C)C2)C(=O)c2ccco2)cc1 (stereo not given)	20*	-35	-19	22*
Oc1ccccc1-c1cc(-c2ccco2)[nH]n1	0	12	-1	-6
Cc1ccc(OCCN2CCN(c3nc(NCc4ccco4)c4ccccc4n3)CC2)cc1	30*	-58	-7	34*
CCCC(=O)N(CCN(Cc1ccccc1)C(=O)CCC)Cc1ccccc1	25*	-15	-12	56*
SMILES	NPY Y2 blocker	NPY1 pot ag	NPY-Y2 PAM-ag	NPY-Y1 antag
CC(C)CC1=NN(C(=O)c2ccncc2)C(O)(C(F)(F)F)C1 (stereo not given)	4	-8	3	2
CCOc1ccc(N(CC(=O)N/N=C/c2ccc(OC(C)C)cc2)S(C)(=O)=O)cc1	2	0	13	0
Cc1cccc(Nc2cc(C)c3c(O)cccc3n2)c1C	0	4	8	-5
COc1ccc(Nc2nc(N3CCCCC3)c3ccccc3n2)cc1	41*	-44	-2	34*
COC(=O)c1ccccc1NC(=O)CN1CCN(C23CC4CC(CC(C4)C2)C3)CC1	64*	-127	-39	96*
O=C1CSC(c2ccccn2)N1c1ccc(C(F)(F)F)cc1 (stereo not given)	x	-4	-17	x
Clc1cccc(C2CCN(Cc3nc(CC4CC4)no3)C2)c1 (stereo not given)	x	-3	7	9
Cc1ccc2c(CSc3nc4ccccc4c(=O)n3CCCO)cc(=O)oc2c1C	28*	-28	-22	31*
